Source: ChEMBL document CHEMBL1131436, “Repaglinide and related hypoglycemic benzoic acid derivatives” (1998)

What was measured:
Rattus norvegicus [1] = experiment: Maximum % decrease of blood glucose (deltaBG) was observed within 4 hour after administration orally at 1 mg/kg dose to fasted adult female rats versus a control group; format: functional; conditions: route oral
Procedure, shortened: (§1)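 Female Wistar rats (Chbb THOM, SPF, 200-220 g), fasted 24 h, dosed orally by gavage as suspension in 1.5% Tylose methylcellulose (10 mL/kg). Whole blood from retrobulbar plexus under light halothane, deproteinized with 0.33 M HClO4; glucose by hexokinase/G6PDH, hourly up to 4 h. % decrease vs control group (N = 7), Student's t-test, P ≤ 0.05.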

Rattus norvegicus [2] = experiment: Maximum % decrease of blood glucose (deltaBG) was observed within 4 hour after administration orally at 0.1 mg/kg dose to fasted adult female rats versus a control group; format: functional; conditions: route oral; procedure, shortened: as §1
Rattus norvegicus [3] = experiment: Maximum % decrease of blood glucose (deltaBG) was observed within 4 hour after administration orally at 1 mg/kg dose to fasted adult female rats versus a control group; NS =' not significant'; format: functional, organism-based; parameters: dose 1 mg/kg; procedure, shortened: as §1
Rattus norvegicus [4] = experiment: Maximum % decrease of blood glucose (deltaBG) was observed within 4 hour after administration orally at 10 mg/kg dose to fasted adult female rats versus a control group; format: functional; conditions: route oral; procedure, shortened: as §1
Rattus norvegicus [5] = experiment: Maximum % decrease of blood glucose (deltaBG) was observed within 4 hour after administration orally at 25 mg/kg dose to fasted adult female rats versus a control group; NS =' not significant'; format: functional, organism-based; parameters: dose 25 mg/kg; procedure, shortened: as §1
Rattus norvegicus [6] = experiment: Maximum % decrease of blood glucose (deltaBG) was observed within 4 hour after administration orally at 0.5 mg/kg dose to fasted adult female rats versus a control group; format: functional; conditions: route oral; procedure, shortened: as §1
Rattus norvegicus [7] = experiment: Maximum % decrease of blood glucose (deltaBG) was observed within 4 hour after administration orally at 5 mg/kg dose to fasted adult female rats versus a control group; format: functional; conditions: route oral; procedure, shortened: as §1
Rattus norvegicus [8] = experiment: Half-maximal effective dose was measured on rat blood glucose after administrating at 4 hr; format: functional; conditions: Rattus norvegicus, Blood, 4 h; read-out: ED50
Procedure, shortened: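 Adult fasted female Wistar rats (Chbb THOM, SPF, 200-220 g), food withdrawn 24 h; oral gavage of suspension in 1.5% Tylose (methylcellulose), 10 mL/kg. Retrobulbar blood under light halothane; glucose by hexokinase/G6PDH after HClO4 deproteinization, hourly to 4 h. ED50 from fit of glucose vs dose, y = b + [a × k/(k + x^nH)], Hill coefficient nH.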

## O=C(O)c1ccc(CCNC(=O)c2cc(Cl)ccc2N2CCCCCCCCC2)cc1
Rattus norvegicus [1]
  Delta BG: -29%

## CCC[C@H](NC(=O)Cc1ccc(C(=O)O)cc1)c1ccccc1N1CCCCC1
Rattus norvegicus [2]
  Delta BG: -29%

## O=C(O)c1ccc(CCNC(=O)c2cc(Cl)ccc2N2CCCCCCC2)cc1
Rattus norvegicus [1]
  Delta BG: -29%

## CCCC(NC(=O)Cc1ccc(C(=O)O)c(O)c1)c1ccccc1N1CCCCC1 (configuration not stated)
Rattus norvegicus [3]
  Delta BG: Not significant
Rattus norvegicus [4]
  Delta BG: -47%

## CC(NC(=O)Cc1ccc(C(=O)O)cc1)c1cc(Cl)ccc1N1CCCCCCCC1 (configuration not stated)
Rattus norvegicus [5]
  Delta BG: Not significant

## CCCCC(NC(=O)Cc1ccc(C(=O)O)cc1)c1ccccc1N1CCCCC1 (configuration not stated)
Rattus norvegicus [6]
  Delta BG: -32%

## CC(NC(=O)Cc1ccc(C(=O)O)cc1)c1cc(Cl)ccc1N1CCCCCCC1 (configuration not stated)
Rattus norvegicus [5]
  Delta BG: Not significant

## CC(NC(=O)Cc1ccc(C(=O)O)cc1)c1cc(Cl)ccc1N1CCCC1 (configuration not stated)
Rattus norvegicus [4]
  Delta BG: -26%

## CCCCCCC(NC(=O)Cc1ccc(C(=O)O)c(OCC)c1)c1ccccc1N1CCCCC1 (configuration not stated)
Rattus norvegicus [1]
  Delta BG: -21%

## CCCC(c1ccccc1N1CCCCC1)N(C)C(=O)Cc1ccc(C(=O)O)cc1 (configuration not stated)
Rattus norvegicus [4]
  Delta BG: -12%

## CCOc1cc(CC(=O)NC(CC2CCC2)c2ccccc2N2CCCCC2)ccc1C(=O)O (configuration not stated)
Rattus norvegicus [2]
  Delta BG: -27%

## CCOc1cc(CC(=O)NC(c2ccccc2)c2ccccc2N2CCCCC2)ccc1C(=O)O (configuration not stated)
Rattus norvegicus [2]
  Delta BG: -22%
Rattus norvegicus [6]
  Delta BG: -40%

## CCCC(CC(=O)Cc1ccc(C(=O)O)cc1)c1ccccc1N1CCCCC1 (configuration not stated)
Rattus norvegicus [4]
  Delta BG: -11%

## CC1CC(C)CN(c2ccc(Cl)cc2C(C)NC(=O)Cc2ccc(C(=O)O)cc2)C1 (configuration not stated)
Rattus norvegicus [4]
  Delta BG: -20%

## CCOc1cc(CC(=O)NC(C)c2ccccc2N2CCCCC2)ccc1C(=O)O (configuration not stated)
Rattus norvegicus [2]
  Delta BG: -27%

## CCC[C@@H](NC(=O)Cc1ccc(C(=O)O)cc1)c1ccccc1N1CCCCC1
Rattus norvegicus [1]
  Delta BG: -19%

## COc1cc(CCNC(=O)c2cc(Cl)ccc2N2CCCCCCCC2)ccc1C(=O)O
Rattus norvegicus [1]
  Delta BG: -15%

## O=C(O)c1ccc(CCNC(=O)c2cc(Cl)ccc2N2CCCCCC2)cc1
Rattus norvegicus [1]
  Delta BG: -16%

## O=C(Cc1ccc(C(=O)O)cc1)NC(Cc1ccccc1)c1ccccc1N1CCCCC1 (configuration not stated)
Rattus norvegicus [4]
  Delta BG: -27%

## CCCCC(NC(=O)Cc1ccc(C(=O)O)c(OCC)c1)c1ccccc1N1CCCCC1 (configuration not stated)
Rattus norvegicus [2]
  Delta BG: -24%
Rattus norvegicus [6]
  Delta BG: -45%

## CCCCCC(NC(=O)Cc1ccc(C(=O)O)c(OCC)c1)c1ccccc1N1CCCCC1 (configuration not stated)
Rattus norvegicus [2]
  Delta BG: -13%
Rattus norvegicus [6]
  Delta BG: -42%

## CC(NS(=O)(=O)Cc1ccc(C(=O)O)cc1)c1ccccc1N1CCCCC1 (configuration not stated)
Rattus norvegicus [5]
  Delta BG: Not significant

## CC(NC(=O)Cc1ccc(C(=O)O)cc1)c1ccccc1N1CCCCCCCC1 (configuration not stated)
Rattus norvegicus [5]
  Delta BG: Not significant

## CCCCCC(NC(=O)Cc1ccc(C(=O)O)cc1)c1ccccc1N1CCCCC1 (configuration not stated)
Rattus norvegicus [1]
  Delta BG: -29%

## CC(NC(=O)Cc1ccc(C(=O)O)cc1)c1cc(Cl)ccc1N(C)C (configuration not stated)
Rattus norvegicus [4]
  Delta BG: -20%

## CCCC(CCCc1ccc(C(=O)O)cc1)c1ccccc1N1CCCCC1 (configuration not stated)
Rattus norvegicus [5]
  Delta BG: Not significant

## CC(C)(NC(=O)Cc1ccc(C(=O)O)cc1)c1ccccc1N1CCCCC1
Rattus norvegicus [4]
  Delta BG: -34%

## CCOc1cc(CCNC(=O)c2cc(Cl)ccc2N2CCCCCCCC2)ccc1C(=O)O
Rattus norvegicus [1]
  Delta BG: -16%

## CC(C(=O)NCc1ccc(C(=O)O)cc1)c1ccccc1N1CCCCC1 (configuration not stated)
Rattus norvegicus [7]
  Delta BG: -32%

## CCOc1cc(CC(=O)NC(CC2CCCCC2)c2ccccc2N2CCCCC2)ccc1C(=O)O (configuration not stated)
Rattus norvegicus [2]
  Delta BG: -23%

## CC1CCCN(c2ccccc2C(C)NC(=O)Cc2ccc(C(=O)O)cc2)C1 (configuration not stated)
Rattus norvegicus [1]
  Delta BG: -27%
Rattus norvegicus [4]
  Delta BG: -42%

## CCOc1cc(CC(=O)NC(Cc2ccccc2)c2ccccc2N2CCCCC2)ccc1C(=O)O (configuration not stated)
Rattus norvegicus [4]
  Delta BG: -38%

## CC1CCN(c2ccc(Cl)cc2C(=O)NCCc2ccc(C(=O)O)cc2)CC1
Rattus norvegicus [3]
  Delta BG: Not significant

## CCC(NC(=O)Cc1ccc(C(=O)O)cc1)c1ccccc1N1CCCCC1 (configuration not stated)
Rattus norvegicus [6]
  Delta BG: -28%

## CC(NC(=O)Cc1ccc(C(=O)O)cc1)c1cc(Cl)ccc1N1CCCCC1C (configuration not stated)
Rattus norvegicus [4]
  Delta BG: -14%

## O=C(Cc1ccc(C(=O)O)cc1)N[C@H](c1ccccc1)c1ccccc1N1CCCCC1
Rattus norvegicus [3]
  Delta BG: Not significant

## COc1ccc(Cl)cc1C(C)NC(=O)Cc1ccc(C(=O)O)cc1 (configuration not stated)
Rattus norvegicus [4]
  Delta BG: -14%

## O=C(Cc1ccc(C(=O)O)cc1)NC(CCc1ccccc1)c1ccccc1N1CCCCC1 (configuration not stated)
Rattus norvegicus [4]
  Delta BG: -38%

## O=C(O)c1ccc(CCNC(=O)c2cc(Cl)ccc2N2CCCCCCCCCC2)cc1
Rattus norvegicus [3]
  Delta BG: Not significant

## CCCC(NC(=O)Cc1ccc(C(=O)O)cc1)c1ccccc1C1=CCCCC1 (configuration not stated)
Rattus norvegicus [3]
  Delta BG: Not significant
Rattus norvegicus [4]
  Delta BG: -48%

## CC(NC(=O)Cc1ccccc1C(=O)O)c1ccccc1N1CCCCC1 (configuration not stated)
Rattus norvegicus [5]
  Delta BG: Not significant

## CC1CC(C)CN(c2ccc(Cl)cc2C(=O)NCCc2ccc(C(=O)O)cc2)C1 (stereo in doubt; 5i)
Rattus norvegicus [1]; 1 mg/kg
  Delta BG: -11%

## CCCC(NC(=O)Cc1ccc(C(=O)O)cc1)c1ccccc1OC (configuration not stated)
Rattus norvegicus [1]
  Delta BG: -21%
Rattus norvegicus [4]
  Delta BG: -44%

## CC1CCN(c2ccccc2C(C)NC(=O)Cc2ccc(C(=O)O)cc2)CC1 (configuration not stated)
Rattus norvegicus [1]
  Delta BG: -27%
Rattus norvegicus [4]
  Delta BG: -46%

## CCCC(NC(=O)Cc1ccc(C(=O)O)cc1)c1ccccc1 (configuration not stated)
Rattus norvegicus [4]
  Delta BG: -18%

## C=C(C)CC(NC(=O)Cc1ccc(C(=O)O)c(OCC)c1)c1ccccc1N1CCCCC1 (configuration not stated)
Rattus norvegicus [2]
  Delta BG: -31%

## CCCC(NC(=O)Cc1ccc(C(=O)O)cc1)c1cc(Cl)ccc1N1CCCCC1 (configuration not stated)
Rattus norvegicus [1]
  Delta BG: -17%

## CC(NC(=O)Cc1ccc(C(=O)O)cc1)c1ccccc1N1CCCCCC1 (configuration not stated)
Rattus norvegicus [7]
  Delta BG: -29%

## COc1ccc(Cl)cc1C(=O)NCCc1ccc(C(=O)O)cc1 [MEGLITINIDE]
Rattus norvegicus [8]
  ED50: 9.4 mg/kg
Rattus norvegicus [1]
  Delta BG: -9%
Rattus norvegicus [4]
  Delta BG: -22%

## COc1ccccc1C(C)NC(=O)Cc1ccc(C(=O)O)cc1 (configuration not stated)
Rattus norvegicus [4]
  Delta BG: -21%

## CC1CC(C)CN(c2ccc(Cl)cc2C(=O)NCCc2ccc(C(=O)O)cc2)C1 (stereo in doubt; 5h)
Rattus norvegicus [8]
  ED50: 0.33 mg/kg
Rattus norvegicus [6]
  Delta BG: -29%
Rattus norvegicus [1]; 1 mg/kg
  Delta BG: -44%

## CCCC(NC(=O)Cc1ccc(C(=O)O)cc1)c1ccccc1-c1ccccc1 (configuration not stated)
Rattus norvegicus [4]
  Delta BG: -21%

## CCCC(/N=C(\S)Cc1ccc(C(=O)O)cc1)c1ccccc1N1CCCCC1 (configuration not stated)
Rattus norvegicus [4]
  Delta BG: -35%

## O=C(Cc1ccc(C(=O)O)cc1)NCc1ccccc1N1CCCCC1
Rattus norvegicus [4]
  Delta BG: -38%

## CC(NC(=O)Cc1ccc(C(=O)O)cc1)c1ccc(N2CCCCC2)cc1 (configuration not stated)
Rattus norvegicus [5]
  Delta BG: Not significant

## CC(C)CC(NC(=O)Cc1ccc(C(=O)O)cc1)c1ccccc1N1CCCCC1 (configuration not stated)
Rattus norvegicus [2]
  Delta BG: -30%

## CCOc1cc(CC(=O)N[C@H](CC(C)C)c2ccccc2N2CCCCC2)ccc1C(=O)O
Rattus norvegicus [3]
  Delta BG: Not significant

## CCOc1cc(CC(=O)NC(CC2CC2)c2ccccc2N2CCCCC2)ccc1C(=O)O (configuration not stated)
Rattus norvegicus [2]
  Delta BG: -37%

## CC(NC(=O)Cc1ccc(C(=O)O)cc1)c1ccccc1N1CCCCC1C (configuration not stated)
Rattus norvegicus [1]
  Delta BG: -13%
Rattus norvegicus [4]
  Delta BG: -43%

## CCOc1cc(CCNC(=O)c2cc(Cl)ccc2OC)ccc1C(=O)O
Rattus norvegicus [1]
  Delta BG: -8%
Rattus norvegicus [4]
  Delta BG: -35%

## CC(C)C(NC(=O)Cc1ccc(C(=O)O)cc1)c1ccccc1N1CCCCC1 (configuration not stated)
Rattus norvegicus [6]
  Delta BG: -18%

## O=C(O)c1ccc(CCNC(=O)c2ccccc2N2CCCCCCCC2)cc1
Rattus norvegicus [1]
  Delta BG: -9%

## CC1CCCCN1c1ccc(Cl)cc1C(=O)NCCc1ccc(C(=O)O)cc1 (configuration not stated)
Rattus norvegicus [1]
  Delta BG: -16%

## CC1CCCN(c2ccc(Cl)cc2C(C)NC(=O)Cc2ccc(C(=O)O)cc2)C1 (configuration not stated)
Rattus norvegicus [4]
  Delta BG: -34%

## C=C(C)C[C@H](NC(=O)Cc1ccc(C(=O)O)c(OCC)c1)c1ccccc1N1CCCCC1
Rattus norvegicus [2]
  Delta BG: -43%

## O=C(Cc1ccc(C(=O)O)cc1)NCc1cc(Cl)ccc1N1CCCCC1
Rattus norvegicus [4]
  Delta BG: -37%

## CC(NC(=O)Cc1ccc(C(=O)O)cc1)c1ccccc1N(C)C (configuration not stated)
Rattus norvegicus [4]
  Delta BG: -20%

## CCCC(NC(=O)Cc1ccc(C(=O)O)cc1)c1ccccc1C1CCCCC1 (configuration not stated)
Rattus norvegicus [1]
  Delta BG: -9%
Rattus norvegicus [4]
  Delta BG: -31%

## CC1CCCN(c2ccc(Cl)cc2C(=O)NCCc2ccc(C(=O)O)cc2)C1 (configuration not stated)
Rattus norvegicus [1]
  Delta BG: -22%

## CCOc1cc(CC(=O)NC(CC2CCCCCC2)c2ccccc2N2CCCCC2)ccc1C(=O)O (configuration not stated)
Rattus norvegicus [6]
  Delta BG: -19%

## CCOc1cc(CC(=O)NC(CC2CCCC2)c2ccccc2N2CCCCC2)ccc1C(=O)O (configuration not stated)
Rattus norvegicus [2]
  Delta BG: -17%

## O=C(Cc1ccc(C(=O)O)cc1)NC(c1ccccc1N1CCCCC1)C1CCCCC1 (configuration not stated)
Rattus norvegicus [1]
  Delta BG: -27%
